The nature of data set [1]: Toxicity in ddY mouse model of OVX-induced osteoporosis assessed as increase in body weight at 10 mg/kg, po administered once daily via gavage for 4 weeks measured 5 weeks post OVX-challenge. Format: organism-based. Conditions: in vivo, 840 h. In a few lines:
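Dosing of ddY mice began one week after ovariectomy: compound in 300 μL of 0.5% (v/v) DMSO-containing PBS by gavage once daily for 28 d. OVX and sham controls received vehicle. Body weight was compared with sham control 5 weeks after OVX.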

The nature of data set [2]: Terminal half-life in ICR mouse at 50 mg/kg, po administered via gavage measured up to 8 hrs by LC-MS/HPLC analysis. Conditions: in vivo, read-out: beta t1/2 (converted). Format: ADME, organism-based. A digest of the protocol: (§1)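 Six-week-old male ICR mice (n = 3) were kept at 25 ± 2 °C on a 12 h light/dark cycle and dosed iv or po. Total plasma concentration (bound plus unbound) was plotted against time. Terminal T1/2 came from the elimination phase: a two-compartment fit for po dosing and a single-compartment fit for iv dosing.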

Data set [3] is described as follows: AUC (0 to infinity) in ICR mouse at 50 mg/kg, po administered via gavage measured up to 8 hrs by LC-MS/HPLC analysis. Also noted: dose 50 mg/kg, time infinity, route oral. Format: ADME, organism-based. The note with it: in vivo. In a few lines: (§2)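 Six-week-old male ICR mice, housed at 25 ± 2 °C, 60 ± 10% humidity, 12 h light/dark. Dosing was iv at 2 mg/kg or po at 10 and 50 mg/kg. Plasma concentrations were total, bound plus unbound. AUC∞ is from time zero to infinity. F = (AUCpo/AUCiv) × 100. Cmax and AUC∞ are mean ± SD of three mice.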

Data set [4] concerns Mus musculus. As to the kind of experiment: Antiosteoporotic activity in ddY mouse model of OVX-induced osteoporosis assessed as increase in trabecular thickness in femur bone at 10 mg/kg, po administered once daily via gavage for 4 weeks by microcomputed tomographic analysis. The format is functional, organism-based. In a few lines: (§3)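 Female ddY mice were ovariectomized. Oral gavage began 1 week after surgery and ran once daily for 28 d. Vehicle was 300 μL PBS containing 0.5% (v/v) DMSO, also given to sham and OVX controls. Mice were then euthanized and femur and tibia fixed for CT imaging. Values are mean ± SD of four mice.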

Data set [5] can be described thus: Cmax in ICR mouse at 50 mg/kg, po administered via gavage measured up to 8 hrs by LC-MS/HPLC analysis. The format is ADME, organism-based. Also noted: dose 50 mg/kg, route oral. Conditions: in vivo. A digest of the protocol: as §2
In data set [6] the test system is Mus musculus. As to the kind of experiment: Antiosteoporotic activity in ddY mouse model of OVX-induced osteoporosis assessed as increase in trabecular number in femur bone at 10 mg/kg, po administered once daily via gavage for 4 weeks by microcomputed tomographic analysis. Format: functional, organism-based. A digest of the protocol:
as §3

Data set [7] concerns Mus musculus. The data set can be described thus: Antiosteoporotic activity in ddY mouse model of OVX-induced osteoporosis assessed as increase in femur bone mineral density at 10 mg/kg, po administered once daily via gavage for 4 weeks by microcomputed tomographic analysis. Format: functional, organism-based. In a few lines: as §3
Data set [8] is described as follows: Terminal half-life in ICR mouse at 2 mg/kg, iv measured up to 8 hrs by LC-MS/HPLC analysis. The format is ADME, organism-based. The note with it: in vivo, read-out: beta t1/2 (converted). In a few lines:
as §1

The nature of data set [9]: Oral bioavailability in ICR mouse at 50 mg/kg administered via gavage measured up to 8 hrs by LC-MS/HPLC analysis. Format: ADME, organism-based. Conditions: in vivo. In a few lines:
as §2

Data set [10] has as its system MC3T3-E1. As to the kind of experiment: Osteo-blastogenic activity in mouse MC3T3-E1 cells assessed as stimulation of ALP activity at 50 uM supplemented with fresh medium every 3 to 4 days and measured after 14 days relative to control. The format is functional. A digest of the protocol:
(§4)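 MC3T3-E1 subclone 4 osteoblastic cells were grown in α-MEM at 37 °C under 5% CO2 with compound present during differentiation. ALP activity was read 14 d after induction and expressed as % of untreated cells. Values are mean ± SD of three independent experiments.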

A short description of data set [11]: AUC (0 to infinity) in ICR mouse at 10 mg/kg, po administered via gavage measured up to 8 hrs by LC-MS/HPLC analysis. Format: ADME, organism-based. More on the design: dose 10 mg/kg, route oral, time infinity. The note with it: in vivo. A digest of the protocol: as §2
A short description of data set [12]: Oral bioavailability in ICR mouse at 10 mg/kg administered via gavage measured up to 8 hrs by LC-MS/HPLC analysis. Conditions: in vivo. Format: ADME, organism-based. In a few lines: as §2
For data set [13], the system named is Mus musculus. The data set can be described thus: Antiosteoporotic activity in ddY mouse model of OVX-induced osteoporosis assessed as increase in ratio of bone volume/trabecular volume in femur bone at 10 mg/kg, po administered once daily via gavage for 4 weeks by microcomputed tomographic analysis. Format: functional, organism-based. In a few lines:
as §3

The subject of data set [14] is MC3T3-E1. As to the kind of experiment: Osteo-blastogenic activity in mouse MC3T3-E1 cells assessed as stimulation of ALP activity at 10 uM supplemented with fresh medium every 3 to 4 days and measured after 14 days relative to control. The format is functional. In a few lines: as §4
Data set [15] can be described thus: Inhibition of M-CSF/RANKL-induced osteoclast differentiation in C57BL/6 mouse bone marrow macrophage assessed as reduction in multinucleated TRAP+ cells incubated for 6 days with fresh media replacement on day 3 and measured on day 6 by TRAP staining-based microscopic analysis. Conditions: C57BL/6, BMDM. Format: functional, cell-based. In a few lines: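 BMM came from femur and tibia marrow of 5–8-week-old male C57BL/6 mice and were purified over lymphocyte separation medium. Cells, 1 × 10^5 per well, were grown in α-MEM/10% FBS with M-CSF (60 ng/mL) and RANKL (150 ng/mL) for 6 d, medium changed day 3. Compound range was 0.01−100 μM. TRAP+ multinucleated cells were counted on day 6.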

The nature of data set [16]: Cmax in ICR mouse at 10 mg/kg, po administered via gavage measured up to 8 hrs by LC-MS/HPLC analysis. The format is ADME, organism-based. Also noted: dose 10 mg/kg, route oral. The note with it: in vivo. A digest of the protocol: as §2
Data set [17] concerns Mus musculus. As to the kind of experiment: Antiosteoporotic activity in ddY mouse model of OVX-induced osteoporosis assessed as increase in cross-sectional thickness in femur bone at 10 mg/kg, po administered once daily via gavage for 4 weeks by microcomputed tomographic analysis. Format: functional, organism-based. A digest of the protocol: as §3
Data set [18] is described as follows: Cytotoxicity against mouse RAW264.7 cells after 24 hrs by MTT assay. Format: cell-based. Conditions: read-out: LD50. A digest of the protocol: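 RAW264.7 macrophages (preosteoclast line) were kept in DMEM at 37 °C under 5% CO2 and tested without RANKL. MTT read-out of growth and survival, expressed as LD50.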
Data set [19] deals with Mus musculus. As to the kind of experiment: Antiosteoporotic activity in ddY mouse model of OVX-induced osteoporosis assessed as reduction in trabecular separation in femur bone at 10 mg/kg, po administered once daily via gavage for 4 weeks by microcomputed tomographic analysis. Format: functional, organism-based. A digest of the protocol:
as §3

The test system of data set [20] is Mus musculus. As to the kind of experiment: Antiosteoporotic activity in ddY mouse model of OVX-induced osteoporosis assessed as increase in new bone volume in femur bone at 10 mg/kg, po administered once daily via gavage for 4 weeks by microcomputed tomographic analysis. Format: functional, organism-based. A digest of the protocol: as §3
Data set [21] can be described thus: AUC (0 to infinity) in ICR mouse at 2 mg/kg, iv measured up to 8 hrs by LC-MS/HPLC analysis. Also noted: dose 2 mg/kg, time infinity, route intravenous. Conditions: in vivo. The format is ADME, organism-based. In a few lines: as §2
Data set [22] can be described thus: Terminal half-life in ICR mouse at 10 mg/kg, po administered via gavage measured up to 8 hrs by LC-MS/HPLC analysis. Conditions: in vivo, read-out: beta t1/2 (converted). The format is ADME, organism-based. In a few lines: as §1
For a further data set, the system named is BMDM. The data set can be described thus: Suppression of NFATc1 expression in M-CSF induced C57BL/6 mouse bone marrow macrophages at 10 uM measured over 5 days by Western blot analysis. The format is functional, cell-based. In a few lines: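 C57BL/6 BMM were kept proliferating with M-CSF in the absence of RANKL and treated with compound (0.5 or 10 μM). NFATc1 expression was followed over the culture period by Western blot.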
A general note: Immunoblotting shows a protein as a band on a membrane.

Activity calls are given as the source filed them. The rule behind the calls is not given here.

Turning to `COc1ccc(/C=C/C(C)=O)cc1O`, the figures for the Activity entry (in data set [1]; in the data set on MC3T3-E1 [10]; in the data set with MC3T3-E1 [14]) were “Toxic”, 180% and 100%, respectively. Moreover, the values for the half-life in data set [2], in data set [8] and in [22] were 2.2 h, 1 h and 1.2 h, respectively. Moreover, the area under the curve AUC(0-inf) in data set [3] is 0.72 µM·h; in data set [11] it was 0.14 µM·h; in data set [21] it was 0.1 µM·h. In addition, the result in the data set with Mus musculus [4], in the data set with Mus musculus [6], in the data set with Mus musculus [7], with Mus musculus [13], with Mus musculus [17] and in the data set with Mus musculus [19] was Active. Also, the result with Mus musculus [20] was Active. Further, the Cmax in data set [5] is 880 nM; in data set [16] it was 160 nM. For the same molecule, the bioavailability amounted to 29% in [9] and 26% in data set [12]. Besides, the IC50 in data set [15] amounted to 0.11 µM. Further, the CC50 at 24 h in data set [18] was > 5000 µM.

On to `CC(=O)/C=C/c1ccc(O)c(O)c1`, for which the Activity result in [1] is “Toxic”; in the data set on MC3T3-E1 [10] it was 280%; in the data set with MC3T3-E1 [14], 120%. Moreover, the half-life in data set [2] was 3.1 h; in data set [8], 0.4 h; in data set [22], 2.1 h. Further, the AUC(0-inf) in data set [3] turned out to be 0.66 µM·h; in data set [11], 0.14 µM·h; in data set [21], 0.039 µM·h. Moreover, the result with Mus musculus [4], in the data set with Mus musculus [6], with Mus musculus [7], in the data set on Mus musculus [13], with Mus musculus [17] and in the data set on BMDM was Active. The result with Mus musculus [19] and in the data set with Mus musculus [20] was Active. The values for the highest concentration (Cmax) in data set [5] and in data set [16] were 1100 nM and 200 nM, respectively. The bioavailability in data set [9] came out at 76%; in [12] it was 66%. Also, the IC50 in data set [15] turned out to be 7.8 µM. In addition, the CC50 at 24 h in [18] amounted to 500 µM.

What is called AUC(0-inf) is the area under the concentration-time curve extrapolated to infinity. Higher therefore signals more exposure. In general, Cmax refers to the maximum level reached in the sampled fluid or tissue. A word on the bioavailability: it is the share of a dose that reaches the circulation, judged against a reference dose that is usually intravenous. A higher bioavailability goes with much systemic uptake. In general, IC50 refers to the concentration that inhibits the measured activity by half.
